In ChEMBL document CHEMBL1275561, “In vitro activities of doripenem, a new broad-spectrum carbapenem, against recently collected clinical anaerobic isolates, with emphasis on the Bacteroides fragilis group” (2008):
Values after ≈ are worked out from the molar mass of the structure shown.

Experiments:
Type in all cases: functional
Clostridioides difficile = test: Antimicrobial activity against Clostridium difficile by agar dilution method
[1] = tested on: Peptoniphilus asaccharolyticus; test: Antimicrobial activity against Peptoniphilus asaccharolyticus assessed as resistant isolates by agar dilution method; details: pooled result: one value given for 4 cell lines, strains, targets or settings
Method in brief: (§1)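 Agar dilution following CLSI on brucella agar with 5% lysed defibrinated sheep blood and 1 μg/ml vitamin K1, plates made on test day. Log-phase cells at 0.5 McFarland, about 10^5 CFU/spot by Steers replicator, 48 h anaerobic at 37°C. MIC read as the lowest concentration causing a marked growth change versus control. Resistance counted by CLSI anaerobe breakpoints. Eubacterium lentum ATCC 43055 served as control.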

Parabacteroides merdae [2] = test: Antimicrobial activity against Bacteroides merdae by agar dilution method
Method in brief: (§2)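 CLSI agar dilution on enriched brucella agar (5% lysed defibrinated sheep blood, 1 μg/ml vitamin K1), with drug plates made on the test day. Log-phase cells were adjusted to 0.5 McFarland, and about 10^5 CFU/spot was delivered by Steers replicator. Plates were incubated anaerobically at 37°C for 48 h. MIC was the lowest concentration giving a marked growth change versus the control plate. Controls were B. fragilis ATCC 25285 and B. thetaiotaomicron ATCC 29741.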

[3] = tested on: Clostridium paraputrificum; test: Antimicrobial activity against Clostridium paraputrificum by agar dilution method
Bacteroides fragilis [4] = test: Antimicrobial activity against Bacteroides fragilis assessed as resistant isolates by agar dilution method
Method in brief: (§3)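 CLSI agar dilution on enriched brucella agar (5% lysed defibrinated sheep blood, 1 μg/ml vitamin K1), plates made on test day. Log-phase inocula adjusted to 0.5 McFarland; about 10^5 CFU/spot by Steers replicator. Incubated anaerobically at 37°C for 48 h. MIC was the lowest concentration giving a marked change in growth versus the drug-free control plate. Resistance rates used CLSI anaerobe breakpoints. Controls were B. fragilis ATCC 25285 and B. thetaiotaomicron ATCC 29741.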

Propionibacterium [5] = test: Antimicrobial activity against Propionibacterium sp. by agar dilution method
Method in brief: (§4)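 Log-phase isolates were adjusted to 0.5 McFarland, and about 10^5 CFU/spot was delivered by Steers replicator. Plates were incubated anaerobically at 37°C for 48 h. MIC was the lowest concentration giving a marked growth change versus the control plate. Eubacterium lentum ATCC 43055 was the QC strain, with repeats when out of range.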

Phocaeicola vulgatus [6] = test: Antimicrobial activity against Bacteroides vulgatus by agar dilution method; method in brief: as §2
Clostridium subterminale = test: Antimicrobial activity against Clostridium subterminale by agar dilution method
Cutibacterium acnes [7] = test: Antimicrobial activity against Propionibacterium acnes by agar dilution method; method in brief: as §4
Bacteroides caccae [8] = test: Antimicrobial activity against Bacteroides caccae by agar dilution method; method in brief: as §2
Bacteroides ovatus [9] = test: Antimicrobial activity against Bacteroides ovatus by agar dilution method; method in brief: as §2
Finegoldia magna [10] = test: Antimicrobial activity against Finegoldia magna assessed as resistant isolates by agar dilution method; method in brief: as §1
Bacteroides uniformis [11] = test: Antimicrobial activity against Bacteroides uniformis assessed as resistant isolates by agar dilution method; method in brief: as §3
Clostridium tertium = test: Antimicrobial activity against Clostridium tertium by agar dilution method
[12] = tested on: Bacteroides thetaiotaomicron; test: Antimicrobial activity against Bacteroides thetaiotaomicron by agar dilution method; method in brief: as §2
Bacteroides nordii [13] = test: Antimicrobial activity against Bacteroides nordii assessed as resistant isolates by agar dilution method; method in brief: as §3
Peptostreptococcus sp. = test: Antimicrobial activity against Peptostreptococcus sp. by agar dilution method; method in brief: as §4
[Clostridium] innocuum [14] = Antimicrobial activity against Clostridium innocuum assessed as resistant isolates by agar dilution method; details: pooled result: one value given for 4 cell lines, strains, targets or settings
Bacteroides eggerthii [15] = test: Antimicrobial activity against Bacteroides eggerthii assessed as resistant isolates by agar dilution method; method in brief: as §3
Bacteroides eggerthii [16] = test: Antimicrobial activity against Bacteroides eggerthii by agar dilution method; method in brief: as §2
Parvimonas micra = test: Antimicrobial activity against Micromonas micros by agar dilution method
Method in brief: (§5)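 Gram-positive anaerobes were tested by CLSI agar dilution on brucella agar enriched with 5% lysed defibrinated sheep blood and 1 μg/ml vitamin K1. Inoculum was log-phase growth at 0.5 McFarland, about 10^5 CFU/spot by replicator. Incubation was anaerobic, 37°C, 48 h. MIC was the lowest concentration with a marked growth change versus the drug-free plate. Eubacterium lentum ATCC 43055 was the control, and tests were repeated if it fell outside the CLSI range.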

[Clostridium] innocuum [17] = Antimicrobial activity against Clostridium innocuum by agar dilution method
Finegoldia magna [18] = test: Antimicrobial activity against Finegoldia magna by agar dilution method; method in brief: as §5
Clostridium perfringens = test: Antimicrobial activity against Clostridium perfringens by agar dilution method
Propionibacterium [19] = test: Antimicrobial activity against Propionibacterium sp. assessed as resistant isolates by agar dilution method; method in brief: as §1
Anaerococcus prevotii = test: Antimicrobial activity against Anaerococcus prevotii by agar dilution method; method in brief: as §5
[20] = tested on: Parabacteroides distasonis; test: Antimicrobial activity against Bacteroides distasonis assessed as resistant isolates by agar dilution method; method in brief: as §3
Cutibacterium acnes [21] = test: Antimicrobial activity against Propionibacterium acnes assessed as resistant isolates by agar dilution method; method in brief: as §1
Bacteroides caccae [22] = test: Antimicrobial activity against Bacteroides caccae assessed as resistant isolates by agar dilution method; method in brief: as §3
[23] = tested on: Peptoniphilus asaccharolyticus; test: Antimicrobial activity against Peptoniphilus asaccharolyticus by agar dilution method; method in brief: as §5
[24] = tested on: Parabacteroides distasonis; test: Antimicrobial activity against Bacteroides distasonis by agar dilution method; method in brief: as §2
Phocaeicola vulgatus [25] = test: Antimicrobial activity against Bacteroides vulgatus assessed as resistant isolates by agar dilution method; method in brief: as §3
Bacteroides fragilis [26] = test: Antimicrobial activity against Bacteroides fragilis by agar dilution method; method in brief: as §2
[27] = tested on: Bacteroides thetaiotaomicron; test: Antimicrobial activity against Bacteroides thetaiotaomicron assessed as resistant isolates by agar dilution method; method in brief: as §3
Bacteroides uniformis [28] = test: Antimicrobial activity against Bacteroides uniformis by agar dilution method; method in brief: as §2
Parabacteroides merdae [29] = test: Antimicrobial activity against Bacteroides merdae assessed as resistant isolates by agar dilution method; method in brief: as §3
Bacteroides nordii [30] = test: Antimicrobial activity against Bacteroides nordii by agar dilution method; method in brief: as §2
Bacteroides ovatus [31] = test: Antimicrobial activity against Bacteroides ovatus assessed as resistant isolates by agar dilution method; method in brief: as §3

Compound: CO[C@@]1(NC(=O)Cc2cccs2)C(=O)N2C(C(=O)O)=C(COC(N)=O)CS[C@@H]21 [CEFOXITIN]
- MIC (Clostridioides difficile): > 8 µg/mL
- Activity [1]: 0%
- MIC50 (Parabacteroides merdae [2]): 16 µg/mL (≈ 37.4 µM)
- MIC90 (Parabacteroides merdae [2]): 32 µg/mL (≈ 74.9 µM)
- MIC50 [3]: 64 µg/mL (≈ 150 µM)
- MIC90 [3]: > 128 µg/mL
- Activity (Bacteroides fragilis [4]): 3%
- MIC (Propionibacterium [5]): 1 µg/mL (≈ 2.34 µM)
- MIC50 (Propionibacterium [5]): 1 µg/mL (≈ 2.34 µM)
- MIC90 (Propionibacterium [5]): 1 µg/mL (≈ 2.34 µM)
- MIC50 (Phocaeicola vulgatus [6]): 8 µg/mL (≈ 18.7 µM)
- MIC90 (Phocaeicola vulgatus [6]): 32 µg/mL (≈ 74.9 µM)
- MIC50 (Clostridium subterminale): 64 µg/mL (≈ 150 µM)
- MIC90 (Clostridium subterminale): > 128 µg/mL
- MIC (Cutibacterium acnes [7]): 1 µg/mL (≈ 2.34 µM)
- MIC50 (Cutibacterium acnes [7]): 1 µg/mL (≈ 2.34 µM)
- MIC90 (Cutibacterium acnes [7]): 1 µg/mL (≈ 2.34 µM)
- MIC50 (Bacteroides caccae [8]): 16 µg/mL (≈ 37.4 µM)
- MIC90 (Bacteroides caccae [8]): 32 µg/mL (≈ 74.9 µM)
- MIC50 (Bacteroides ovatus [9]): 16 µg/mL (≈ 37.4 µM)
- MIC90 (Bacteroides ovatus [9]): 64 µg/mL (≈ 150 µM)
- Activity (Finegoldia magna [10]): 0%
- Activity (Bacteroides uniformis [11]): 9.5%
- MIC50 (Clostridium tertium): 64 µg/mL (≈ 150 µM)
- MIC90 (Clostridium tertium): > 128 µg/mL
- MIC50 [12]: 32 µg/mL (≈ 74.9 µM)
- MIC90 [12]: 64 µg/mL (≈ 150 µM)
- Activity (Bacteroides nordii [13]): 0%
- MIC (Peptostreptococcus sp.): 1 µg/mL (≈ 2.34 µM)
- MIC50 (Peptostreptococcus sp.): 1 µg/mL (≈ 2.34 µM)
- MIC90 (Peptostreptococcus sp.): 4 µg/mL (≈ 9.36 µM)
- Activity ([Clostridium] innocuum [14]): 55.6%
- Activity (Bacteroides eggerthii [15]): 0%
- MIC50 (Bacteroides eggerthii [16]): 16 µg/mL (≈ 37.4 µM)
- MIC90 (Bacteroides eggerthii [16]): 32 µg/mL (≈ 74.9 µM)
- MIC (Parvimonas micra): 1 µg/mL (≈ 2.34 µM)
- MIC50 (Parvimonas micra): 1 µg/mL (≈ 2.34 µM)
- MIC90 (Parvimonas micra): 4 µg/mL (≈ 9.36 µM)
- MIC50 ([Clostridium] innocuum [17]): 64 µg/mL (≈ 150 µM)
- MIC90 ([Clostridium] innocuum [17]): 128 µg/mL (≈ 299 µM)
- MIC (Finegoldia magna [18]): 1 µg/mL (≈ 2.34 µM)
- MIC50 (Finegoldia magna [18]): 1 µg/mL (≈ 2.34 µM)
- MIC90 (Finegoldia magna [18]): 1 µg/mL (≈ 2.34 µM)
- MIC (Clostridium perfringens): 1 µg/mL (≈ 2.34 µM)
- MIC50 (Clostridium perfringens): 1 µg/mL (≈ 2.34 µM)
- MIC90 (Clostridium perfringens): 4 µg/mL (≈ 9.36 µM)
- Activity (Propionibacterium [19]): 0%
- MIC (Anaerococcus prevotii): 1 µg/mL (≈ 2.34 µM)
- MIC50 (Anaerococcus prevotii): 1 µg/mL (≈ 2.34 µM)
- MIC90 (Anaerococcus prevotii): 4 µg/mL (≈ 9.36 µM)
- Activity [20]: 6.7%
- Activity (Cutibacterium acnes [21]): 0%
- Activity (Bacteroides caccae [22]): 6.3%
- MIC [23]: 1 µg/mL (≈ 2.34 µM)
- MIC50 [23]: 1 µg/mL (≈ 2.34 µM)
- MIC90 [23]: 4 µg/mL (≈ 9.36 µM)
- MIC50 [24]: 16 µg/mL (≈ 37.4 µM)
- MIC90 [24]: 32 µg/mL (≈ 74.9 µM)
- Activity (Phocaeicola vulgatus [25]): 3.2%
- MIC50 (Bacteroides fragilis [26]): 16 µg/mL (≈ 37.4 µM)
- MIC90 (Bacteroides fragilis [26]): 32 µg/mL (≈ 74.9 µM)
- Activity [27]: 10.3%
- MIC50 (Bacteroides uniformis [28]): 16 µg/mL (≈ 37.4 µM)
- MIC90 (Bacteroides uniformis [28]): 64 µg/mL (≈ 150 µM)
- Activity (Parabacteroides merdae [29]): 0%
- MIC50 (Bacteroides nordii [30]): 16 µg/mL (≈ 37.4 µM)
- MIC90 (Bacteroides nordii [30]): 32 µg/mL (≈ 74.9 µM)
- Activity (Bacteroides ovatus [31]): 14.3%
